Laboratory results from ChEMBL document CHEMBL3526081 (Drug Metab Dispos, 2011).

Experiments:
Liver microsome [1] = test: Retention time in Sprague-Dawley rat liver microsomes treated with 100 uM cinobufagin at 37 degC after 30 mins by UFLC-DAD-ESI-MS analysis; format: ADME; settings: 0.5 h
Outline: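 Male Sprague-Dawley rat microsomes (0.3 mg/ml) were incubated with CB (100 µM) at 37°C for 30 min, with and without NADPH-generating system. Separation was on an ODS column at 40°C using an acetonitrile/0.5% formic acid water gradient at 0.4 ml/min, with DAD detection at 294 nm plus ESI-MS.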

[2] = Drug level in Colony-bred Chinese Bama minipig liver microsomes treated with 100 uM cinobufagin at 37 degC after 30 mins by UFLC-ESI-MS analysis in presence of NADPH-generating system; format: ADME, Sus scrofa; settings: pig, 0.5 h
Outline: (§1)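 Liver microsomes (0.3 mg protein/ml) incubated with 100 µM substrate at 37°C for 30 min, in 100 mM potassium phosphate pH 7.4 with NADPH-generating system (1 mM NADP+, 10 mM glucose 6-phosphate, 1 unit/ml G6PDH, 4 mM MgCl2). Acetonitrile ≤1% final. Stopped with ice-cold acetonitrile and centrifuged. Metabolites identified by UFLC-ESI-MS and quantified by UFLC-DAD at 294 nm against authentic standard curves.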

Cytochrome P450 2C9 = Cytochrome P450 2C9 (Homo sapiens, UniProt P11712); test: Drug level in human recombinant CYP2C9 expressed in insect cells coexpressing NADPH-P450 reductase measured per pmol of enzyme treated with 50 uM cinobufagin at 37 degC after 30 mins by UFLC-DAD-ESI-MS analysis; settings: 0.5 h
Cytochrome P450 2C8 = biological target: T1, Cytochrome P450 2C8 (Homo sapiens, UniProt P10632); test: Drug level in human recombinant CYP2C8 expressed in insect cells coexpressing NADPH-P450 reductase measured per pmol of enzyme treated with 50 uM cinobufagin at 37 degC after 30 mins by UFLC-DAD-ESI-MS analysis; settings: 0.5 h
T1 sequence (P10632 whole entry): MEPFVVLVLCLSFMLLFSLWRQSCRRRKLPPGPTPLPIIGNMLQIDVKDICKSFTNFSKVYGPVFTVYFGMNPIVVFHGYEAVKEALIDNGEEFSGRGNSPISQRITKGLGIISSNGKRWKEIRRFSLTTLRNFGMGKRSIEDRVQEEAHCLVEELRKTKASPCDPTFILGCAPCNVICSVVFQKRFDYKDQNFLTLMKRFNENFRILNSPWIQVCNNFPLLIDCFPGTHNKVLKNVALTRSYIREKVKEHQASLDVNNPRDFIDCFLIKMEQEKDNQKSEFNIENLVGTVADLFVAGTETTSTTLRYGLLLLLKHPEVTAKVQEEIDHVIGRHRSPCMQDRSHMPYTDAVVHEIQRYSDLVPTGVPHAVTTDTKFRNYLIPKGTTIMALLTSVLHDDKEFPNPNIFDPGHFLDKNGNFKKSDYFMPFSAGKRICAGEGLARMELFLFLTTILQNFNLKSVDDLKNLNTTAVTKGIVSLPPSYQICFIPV

[3] = Drug level in Swiss-Hauschka (ICR) mouse liver microsomes treated with 100 uM cinobufagin at 37 degC after 30 mins by UFLC-ESI-MS analysis in presence of NADPH-generating system; format: ADME; settings: 0.5 h; outline: as §1
Liver microsome [4] = test: Drug metabolism in human liver microsomes assessed as 1alpha-hydroxylcinobufagin formation at 100 uM at 37 degC after 30 mins by UFLC-ESI-MS analysis in presence of 50 uM clomethiazole CYP2E1 inhibitor; format: ADME; settings: 0.5 h
Outline: (§2)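 Pooled human liver microsomes (10 donors, both sexes) in 100 mM potassium phosphate pH 7.4 were incubated with CB and a selective P450 inhibitor. Reaction was started with NADPH-generating system after 3 min preincubation at 37°C and stopped with ice-cold acetonitrile. Hydroxylated products were quantified by UFLC-DAD at 294 nm; three experiments in duplicate.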

Liver microsome [5] = test: Drug metabolism in human liver microsomes assessed as 1alpha-hydroxylcinobufagin formation per mg of protein at 100 uM at 37 degC […] by UFLC-ESI-MS analysis; format: ADME; settings: 0.5 h
Liver microsome [6] = test: Drug metabolism in beagle dog liver microsomes assessed as 5beta-hydroxylcinobufagin formation at 100 uM at 37 degC after 30 mins by UFLC-ESI-MS analysis in presence of NADPH-generating system; format: ADME, Canis lupus familiaris; settings: 0.5 h; outline: as §1
[7] = Drug metabolism in cynomolgus monkey liver microsomes assessed as 5beta-hydroxylcinobufaginn formation at 100 uM […] by UFLC-ESI-MS analysis; format: ADME, Macaca fascicularis; settings: 0.5 h, read-out: Km(app)
[8] = Drug metabolism in Colony-bred Chinese Bama minipig liver microsomes assessed as 1alpha-hydroxylcinobufagin formation per mg of protein at 100 uM at 37 degC after 30 mins by UFLC-ESI-MS analysis; format: ADME, Sus scrofa; settings: pig, 0.5 h; outline: as §1
[9] = Drug metabolism in Colony-bred Chinese Bama minipig liver microsomes assessed as 1alpha-hydroxylcinobufagin formation at 100 uM at 37 degC after 30 mins by UFLC-ESI-MS analysis in presence of 1 uM ketoconazole CYP3A4 inhibitor; format: ADME, Sus scrofa; settings: pig, 0.5 h
Outline: (§3)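 Chemical inhibition: selective P450 inhibitors (furafylline, sulfaphenazole, ketoconazole) added to liver microsome incubations in 100 mM potassium phosphate pH 7.4 with NADPH-generating system at 37°C. Hydroxylated metabolite formation quantified by UFLC at 294 nm against standards. Mean ± S.D. of three experiments in duplicate.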

Liver microsome [10] = test: Drug metabolism in human liver microsomes assessed as 5beta-hydroxylcinobufaginn formation at 100 uM […] by UFLC-ESI-MS analysis; format: ADME; settings: 0.5 h, read-out: Km(app)
Liver microsome [11] = test: Drug metabolism in beagle dog liver microsomes assessed as 1alpha-hydroxylcinobufagin formation per mg of protein at 100 uM at 37 degC after 30 mins by UFLC-ESI-MS analysis; format: ADME, Canis lupus familiaris; settings: 0.5 h; outline: as §1
[12] = Ratio of Vmax/Km in Colony-bred Chinese Bama minipig liver microsomes assessed as 5beta-hydroxylcinobufaginn formation at 100 uM […] by UFLC-ESI-MS analysis; format: ADME, Sus scrofa; settings: pig, 0.5 h
[13] = Drug metabolism in Colony-bred Chinese Bama minipig liver microsomes assessed as 1alpha-hydroxylcinobufagin formation at 100 uM at 37 degC after 30 mins by UFLC-ESI-MS analysis in presence of NADPH-generating system; format: ADME, Sus scrofa; settings: pig, 0.5 h; outline: as §1
Liver microsome [14] = test: Drug metabolism in human liver microsomes assessed as 5beta-hydroxylcinobufagin formation at 100 uM at 37 degC after 30 mins by UFLC-ESI-MS analysis in presence of 2 uM montelukast CYP2C8 inhibitor; format: ADME; settings: 0.5 h; outline: as §2
Liver microsome [15] = test: Drug metabolism in beagle dog liver microsomes assessed as 1alpha-hydroxylcinobufagin formation at 100 uM at 37 degC after 30 mins by UFLC-ESI-MS analysis in presence of 1 uM ketoconazole CYP3A4 inhibitor; format: ADME, Canis lupus familiaris; settings: 0.5 h; outline: as §3
Liver microsome [16] = test: Drug metabolism in human liver microsomes assessed as 5beta-hydroxylcinobufagin formation at 100 uM at 37 degC after 30 mins by UFLC-ESI-MS analysis in presence of 20 uM omeprazole CYP2C19 inhibitor; format: ADME; settings: 0.5 h; outline: as §2
Liver = test: Ratio of Vmax/Km in Swiss-Hauschka (ICR) mouse liver microsomes assessed as 1alpha-hydroxylcinobufagin formation at 100 uM […] by UFLC-ESI-MS analysis; format: ADME; settings: 0.5 h
[17] = Drug metabolism in Swiss-Hauschka (ICR) mouse liver microsomes assessed as 1alpha-hydroxylcinobufagin formation at 100 uM at 37 degC after 30 mins by UFLC-ESI-MS analysis in presence of NADPH-generating system; format: ADME; settings: 0.5 h; outline: as §1

Sequence of Cytochrome P450 2C9 (P11712 whole entry): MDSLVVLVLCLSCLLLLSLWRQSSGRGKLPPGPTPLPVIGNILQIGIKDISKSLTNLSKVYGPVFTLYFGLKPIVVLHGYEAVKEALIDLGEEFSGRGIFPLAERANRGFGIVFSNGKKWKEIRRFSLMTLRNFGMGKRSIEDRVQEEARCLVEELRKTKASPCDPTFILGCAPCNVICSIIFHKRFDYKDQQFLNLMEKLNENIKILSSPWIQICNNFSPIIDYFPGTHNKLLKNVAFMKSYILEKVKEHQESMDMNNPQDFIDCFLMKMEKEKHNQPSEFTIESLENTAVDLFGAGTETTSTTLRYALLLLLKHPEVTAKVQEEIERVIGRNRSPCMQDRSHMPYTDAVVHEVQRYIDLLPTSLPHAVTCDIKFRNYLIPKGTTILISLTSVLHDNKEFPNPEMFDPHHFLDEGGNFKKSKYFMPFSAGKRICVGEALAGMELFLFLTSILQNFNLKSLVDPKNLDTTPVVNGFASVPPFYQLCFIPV

| Structure (SMILES) | Retention_time (Liver microsome [1]) | Drug metabolism [2] | Drug metabolism (Cytochrome P450 2C9) | Drug metabolism (Cytochrome P450 2C8) | Drug metabolism [3] | Drug metabolism (Liver microsome [4]) | Vmax (Liver microsome [5]) | Drug metabolism (Liver microsome [6]) | Km [7] | Vmax [8] | Drug metabolism [9] | Km (Liver microsome [10]) | Vmax (Liver microsome [11]) | Vmax/Km [12] | Drug metabolism [13] | Drug metabolism (Liver microsome [14]) | Drug metabolism (Liver microsome [15]) | Drug metabolism (Liver microsome [16]) | Vmax/Km (Liver) | Drug metabolism [17] |
| --- | --- | --- | --- | --- | --- | --- | --- | --- | --- | --- | --- | --- | --- | --- | --- | --- | --- | --- | --- | --- |
| CC(=O)O[C@H]1[C@H]2O[C@]23[C@@H]2CC[C@]4(O)C[C@@H](O)CC[C@]4(C)[C@H]2CC[C@]3(C)[C@H]1c1ccc(=O)oc1 [CINOBUFOTALIN] | 7.6 min | metabolite_detected | < 0.01 pmol/min | < 0.01 pmol/min | metabolite_detected | – | – | – | – | – | – | – | – | – | – | – | – | – | – | – |
| CC(=O)O[C@H]1[C@H]2O[C@]23[C@@H]2CC[C@@H]4C[C@@H](O)C[C@H](O)[C@]4(C)[C@H]2CC[C@]3(C)[C@H]1c1ccc(=O)oc1 | 7.35 min | metabolite_detected | < 0.01 pmol/min | < 0.01 pmol/min | metabolite_detected | – | – | – | – | – | – | – | – | – | – | – | – | – | – | – |
| CC(=O)O[C@H]1[C@H]2O[C@]23[C@@H]2CC[C@@H]4C[C@@H](O)CC[C@]4(C)[C@H]2CC[C@]3(C)[C@H]1c1ccc(=O)oc1 [CINOBUFAGIN] | – | – | – | – | – | metabolite_detected | 0.59 nmol/min/mg | metabolite_detected | 8.5 µM | 0.25 nmol/min/mg | metabolite_not_detected | 20.4 µM | 1.28 nmol/min/mg | 54.6 µL/min/mg | metabolite_detected | metabolite_detected | metabolite_not_detected | metabolite_detected | 595 µL/min/mg | metabolite_detected |
